Measurements reported in publication PMC8336461 (Chemical Science, 2021).

Tests used:
[1] = test system: T. brucei brucei Lister 427 bloodstream-form parasites; test: T. brucei cell viability assay; format: cell-based; details: Trypanosoma brucei, 48 h, read-out: T. brucei EC50
Outline: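 Parasite EC50 reported as the mean ± standard error of 3 biological replicates. Each biological replicate's EC50 was calculated from technical triplicate data.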

[2] = Hep G2 cytotoxicity assay; format: cell-based; details: human, Hep G2 cells
[3] = test system: extracellular L. amazonensis; details: read-out: EC50 against L. amazonensis; cited from earlier work
T. brucei = details: read-out: EC50 against T. brucei; cited from earlier work

Row | SMILES | EC50 [1] | CC50 at 72 h [2] | EC50 [3] | EC50 (T. brucei)
1 | COC(=O)c1[nH]cc(-c2c[nH]c3ccc(Cl)cc23)c1-c1c[nH]c2ccc(Cl)cc12 [Compound 13, lynamicin A] | 8.2 ± 0.45 µM | > 10 µM | – | –
2 | CCCCCCCCCCCCCCCCOP(=O)([O-])OCC[N+](C)(C)C [miltefosine] | – | – | 1.2 µM | –
3 | CC1(C)OB(O)c2cc(NC(=O)c3ccc(F)cc3C(F)(F)F)ccc21 [acoziborole] | – | – | – | 0.6 µM
4 | COC(=O)c1[nH]c(C(=O)OC)c(-c2c[nH]c3ccc(Cl)cc23)c1-c1c[nH]c2ccc(Cl)cc12 [Compound 12, lynamicin D] | 8.3 ± 1 µM | > 10 µM | – | –
